Calls of active or inactive are those of the source. No cut-off for these calls is given here.
Tests used:
ACH-2 cell line = experiment: Induction of apoptosis in human ACH-2 cells at 1 uM after 48 hrs by PI/annexin-V staining based flow cytometry; format: functional
[1] = Toxicity in human CD4+ T-cells assessed as elevation of supernatant cytokine concentrations of TNFalpha incubated for 24 hrs by bead-based immunoassay; settings: cd4+ t cell
Outline: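 Purified CD4+ T-cells from healthy donors treated 24 h with 1 μm drug, 1 μm JQ1, or the combination. IL-2, IL-5, IL-6, IL-13, TNFα and IFN-γ in supernatants measured by flow-cytometry bead-based Th1/Th2 immunoassay. Run in duplicate.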

[2] = Toxicity in human CD4+ T-cells assessed as increase in dead cells at 1 uM in presence of JQ1; format: cell-based; settings: cd4+ t cell
Outline: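 Primary cells exposed 24 h to 1 μm drug, 1 μm JQ1, or both (1 μm each). Dead cells scored by propidium iodide staining.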

J-Lat 6.3 (Homo sapiens) = experiment: Induction of apoptosis in human J-Lat 6.3 cells at 1 uM incubated for 48 hrs after pre-incubated for 2 hrs with 20 uM caspase inhibitor Q-VD-Oph by propidium iodide/annexin-V staining based flow cytometry

In the case of `CCCCCCCCCCc1ccc2c(c1)N(C)[C@@H](C(C)C)C(=O)N[C@H](CO)C2`, the Activity (ACH-2 cell line) is reported as 59.7%, the Activity [1] is reported as “Toxic” and the Activity [2] is reported as “Non-Toxic”. The Activity (J-Lat 6.3 (Homo sapiens)) was “inactive”.

— ChEMBL document CHEMBL5674882, “Benzolactam-related compounds promote apoptosis of HIV-infected human cells via protein kinase C-induced HIV latency reversal” (J Biol Chem, 2019)
